ChEMBL document CHEMBL4043076, “Hormonemate Derivatives from Dothiora sp., an Endophytic Fungus” (J Nat Prod, 2017)

How the values were obtained:
Format in all cases: functional, cell-based
[1] = test system: HepG2; test: Cytotoxicity against human HepG2 cells assessed as reduction in cell viability incubated for 24 hrs by MTT assay; conditions: HepG2, 24 h
Summary of the method: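 HepG2 (ATCC) grown in Eagle's MEM with 10% FBS, 2 mM L-glutamine, 1 mM sodium pyruvate and 100 μM nonessential amino acids at 37 °C, 5% CO2. Seeded at 20000 cells/well for the 24 h assay. Compounds were run in triplicate at 10 two-fold dilutions from 40 μg/mL, with 0.5% DMSO maximum. Viability was read by MTT reduction and IC50 determined.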

[2] = test system: MIA PaCa-2; test: Cytotoxicity against human MIAPaCa2 cells assessed as reduction in cell viability incubated for 24 hrs by MTT assay; conditions: MIA PaCa-2, 24 h
Summary of the method: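 MiaPaca_2 (ATCC CRL-1420) cultured in DMEM with 10% FBS, 2.5% horse serum, 1% L-glutamine and 1% penicillin/streptomycin at 37 °C, 5% CO2. Seeding was 20000 cells/well for the 24 h assay. Compounds were tested in triplicate over 10 two-fold dilutions from a 40 μg/mL top concentration, with 0.5% DMSO as negative control. MTT reduction was used for IC50.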

[3] = test system: MCF7; test: Cytotoxicity against human MCF7 cells assessed as reduction in cell viability incubated for 24 hrs by MTT assay; conditions: MCF7, 24 h
Summary of the method: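 MCF-7 (ATCC HTB-22) kept in MEM with 10% FBS, glutamine, pyruvate and nonessential amino acids plus 0.01 mg/mL bovine insulin at 37 °C, 5% CO2. Plated at 30000 cells/well for the 24 h exposure. Triplicate 10-point, 2-fold serial dilutions from 40 μg/mL were used, with DMSO ≤0.5%. MMS served as positive control. The MTT viability read-out gave the IC50.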

Row | SMILES | IC50 [1] [µM] | IC50 [2] [µM] | IC50 [3] [µM]
1 | CC[C@H](C)[C@@H](O)C(=O)O[C@@H](C(=O)O[C@@H](C(=O)O[C@@H](C(=O)O[C@@H](C(=O)O[C@H](CO)[C@@H](O)[C@H](O)CO)[C@@H](C)CC)[C@@H](C)CC)[C@@H](C)CC)[C@@H](C)CC | 26.2 | 36.4 | 19
2 | CC[C@H](C)[C@@H](O)C(=O)O[C@@H](C(=O)O[C@@H](C(=O)O[C@@H](C(=O)O[C@@H](C(=O)OC[C@@H](O)[C@@H](O)CO)[C@@H](C)CC)[C@@H](C)CC)[C@@H](C)CC)[C@@H](C)CC | 28.7 | > 57.8 | 11.1
3 | CC[C@H](C)[C@@H](O)C(=O)O[C@@H](C(=O)O[C@@H](C(=O)O[C@@H](C(=O)OC[C@@H](O)[C@@H](O)[C@H](O)CO)[C@@H](C)CC)[C@@H](C)CC)[C@@H](C)CC | > 65.7 | > 65.7 | > 65.7
4 | CC[C@H](C)[C@@H](O)C(=O)O[C@@H](C(=O)O[C@@H](C(=O)O[C@@H](C(=O)O[C@@H](C(=O)OC[C@@H](O)[C@@H](O)[C@H](O)[C@H](O)CO)[C@@H](C)CC)[C@@H](C)CC)[C@@H](C)CC)[C@@H](C)CC | > 53.2 | > 53.2 | 24.3
5 | CC[C@H](C)[C@@H](O)C(=O)O[C@@H](C(=O)O[C@@H](C(=O)O[C@@H](C(=O)O[C@@H](C(=O)O[C@@H]([C@H](O)[C@H](O)CO)[C@H](O)CO)[C@@H](C)CC)[C@@H](C)CC)[C@@H](C)CC)[C@@H](C)CC | > 53.2 | > 53.2 | 27.8
6 | CC[C@H](C)[C@@H](O)C(=O)O[C@@H](C(=O)O[C@@H](C(=O)O[C@@H](C(=O)O[C@@H](C(=O)O[C@H](CO)[C@@H](O)[C@H](O)[C@H](O)CO)[C@@H](C)CC)[C@@H](C)CC)[C@@H](C)CC)[C@@H](C)CC | 36.2 | > 53.2 | 18.3
7 | CC[C@H](C)[C@@H](O)C(=O)O[C@@H](C(=O)O[C@@H](C(=O)O[C@@H](C(=O)O[C@@H](C(=O)OC[C@@H](O)[C@@H](O)[C@H](O)CO)[C@@H](C)CC)[C@@H](C)CC)[C@@H](C)CC)[C@@H](C)CC | 29 | > 55.4 | 15.6
8 | COc1cccc2c1C(=O)c1c(O)c3c(c(O)c1C2=O)C[C@@](O)(C(=O)CO)C[C@@H]3O[C@H]1C[C@H](N)[C@H](O)[C@H](C)O1 [DOXORUBICIN] | 0.2 | 1.9 | 
